Active and inactive are the calls of the source.

Data set [1] is described as follows: Drug uptake in BALB/c mouse small intestine implanted with mouse 4T1 cells assessed per gram of tissue at 0.18 mg/kg, ip after 48 hrs by HPLC-based fluorescence analysis. Format: ADME, organism-based. The settings on record: in vivo. An outline of the steps:
(§1)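 Female BALB/c mice with 4T1 cells (1 × 10^6 in HBSS) implanted in left rear thigh; single i.p. dose, 7 in ethanol/PEG400/H2O (2/3/5) with 0.1% DMSO, mono-L-aspartyl chlorin e6 in saline; kept dark until sacrifice. Tissues washed, frozen, homogenized in CH3OH/DMSO/H2O (32/8/1), centrifuged 2300×g; supernatant analysed by HPLC with fluorescence detection; three animals per time point.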

For a further data set, the system named is HeLa. The data set is described as follows: Drug uptake in human HeLa cells at 0.1 uM after 24 hrs by spectrophotometrical analysis. Format: ADME, cell-based. Summed up: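 HeLa cells (2.5 × 10^6/well) in DMEM with 10% FCS, preincubated 24 h at 37°C; photosensitizer added to 0.1 µM final (1% DMSO) for 24 h, two wells each. Cells washed twice with PBS, lysed in DMSO, Soret-band absorbance read against DMSO calibration; mean of three replicate experiments.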

Data set [2] has as its system Stomach. The data set is described as follows: Drug uptake in BALB/c mouse stomach implanted with mouse 4T1 cells assessed per gram of tissue at 0.18 mg/kg, ip after 72 hrs by HPLC-based fluorescence analysis. The class given is ADME, organism-based. The settings on record: in vivo. Summed up:
as §1

In data set [3] the test system is Lung. The experiment in a line: Drug uptake in BALB/c mouse lung implanted with mouse 4T1 cells assessed per gram of tissue at 0.18 mg/kg, ip after 72 hrs by HPLC-based fluorescence analysis. The note with it: in vivo. Format: ADME, organism-based. Summed up:
(§2)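 Female BALB/c mice bearing 4T1 thigh tumours received an i.p. dose in ethanol/PEG400/H2O (2/3/5) with 0.1% DMSO, or in saline, and were kept dark until killed. Tissues were weighed (100 mg), homogenised in CH3OH/DMSO/H2O (32/8/1) and centrifuged twice at 2300×g at 4°C. Supernatants were analysed by HPLC with fluorescence detection (λex 404/λem 654 nm or λex 400/λem 666 nm). n = 3 per time point.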

Data set [4] can be described thus: Induction of reactive oxygen generation assessed as quantum yield of hydrogen peroxide generation in O2 saturated PBS containing 1% DMSO under photoirradiation by spectrometry relative to control hematoporphyrin. The class given is physicochemical. The note with it: buffer. Summed up:
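Photosensitizer (1.00 µM) with HPF (2.00 µM) in PBS containing 1% DMSO, oxygenated 1 min, irradiated with 100-W halogen lamp through λ>500 nm cutoff filter at 37°C; hematoporphyrin as reference.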

The subject of data set [5] is 4T1. The experiment in a line: Drug uptake in mouse 4T1 cells implanted in BALB/c mouse assessed per gram of tissue at 0.18 mg/kg, ip after 72 hrs by HPLC-based fluorescence analysis. The class given is ADME, organism-based. The note with it: in vivo. Summed up: as §1
Data set [6] has as its system Liver. The data set is described as follows: Drug uptake in BALB/c mouse liver implanted with mouse 4T1 cells assessed per gram of tissue at 0.18 mg/kg, ip after 24 hrs by HPLC-based fluorescence analysis. The settings on record: in vivo. Format: ADME, organism-based. An outline of the steps:
as §2

For a further data set, the system named is Spleen. The data set is described as follows: Drug uptake in BALB/c mouse spleen implanted with mouse 4T1 cells assessed per gram of tissue at 0.18 mg/kg, ip after 12 hrs by HPLC-based fluorescence analysis. The note with it: in vivo. Format: ADME, organism-based. An outline of the steps:
as §1

Data set [7] deals with Liver. The data set is described as follows: Drug uptake in BALB/c mouse liver implanted with mouse 4T1 cells assessed per gram of tissue at 0.18 mg/kg, ip after 48 hrs by HPLC-based fluorescence analysis. Format: ADME, organism-based. The settings on record: in vivo. Summed up:
as §2

The next data set has as its system Heart. The data set is described as follows: Drug uptake in BALB/c mouse heart implanted with mouse 4T1 cells assessed per gram of tissue at 0.18 mg/kg, ip after 12 hrs by HPLC-based fluorescence analysis. Format: ADME, organism-based. The settings on record: in vivo. An outline of the steps: as §2
Data set [8] is described as follows: Drug uptake in BALB/c mouse large intestine implanted with mouse 4T1 cells assessed per gram of tissue at 0.18 mg/kg, ip after 12 hrs by HPLC-based fluorescence analysis. Format: ADME, organism-based. The settings on record: in vivo. Summed up: as §2
The nature of data set [9]: Drug uptake in BALB/c mouse small intestine implanted with mouse 4T1 cells assessed per gram of tissue at 0.18 mg/kg, ip after 72 hrs by HPLC-based fluorescence analysis. The class given is ADME, organism-based. The settings on record: in vivo. An outline of the steps:
as §1

A short description of data set [10]: Drug uptake in BALB/c mouse large intestine implanted with mouse 4T1 cells assessed per gram of tissue at 0.18 mg/kg, ip after 48 hrs by HPLC-based fluorescence analysis. The class given is ADME, organism-based. The note with it: in vivo. An outline of the steps:
as §2

Data set [11] relates to 4T1. The data set is described as follows: Photocytotoxicity against mouse 4T1 cells assessed as cell survival preincubated for 24 hrs followed by irradiation at 16 J/cm2 measured at 24 hrs by WST-8 assay. The class given is functional, cell-based. The settings on record: 4T1, light or radiation study. An outline of the steps:
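Cells (5 × 10^3/well) in DMEM with 10% FCS, 24 h at 37°C, 5% CO2; photosensitizer 1–50000 nM (1% DMSO final) for 24 h, washed, fresh medium. Irradiated with 100-W halogen lamp through λ>500 nm or λ>600 nm cutoff filter to 16 J·cm−2; WST-8 absorbance at 450 nm 24 h later, survival normalized to no-drug wells.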

Data set [12] has as its system Lung. The experiment in a line: Drug uptake in BALB/c mouse lung implanted with mouse 4T1 cells assessed per gram of tissue at 0.18 mg/kg, ip after 6 hrs by HPLC-based fluorescence analysis. The class given is ADME, organism-based. The note with it: in vivo. Summed up:
as §2

In the next data set the test system is Kidney. The data set is described as follows: Drug uptake in BALB/c mouse kidney implanted with mouse 4T1 cells assessed per gram of tissue at 0.18 mg/kg, ip after 12 hrs by HPLC-based fluorescence analysis. The class given is ADME, organism-based. The settings on record: in vivo. An outline of the steps: as §2
A short description of data set [13]: Drug uptake in nucleus of human Hela cells at 0.5 uM preincubated for 24 hrs followed by MitoTracker Green FM addition for 30 mins by CSLM analysis. Format: ADME, cell-based. The settings on record: 0.5 h. Summed up:
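HeLa cells (1 × 10^4) plated 24 h, incubated 24 h with 0.5 µM final photosensitizer (1% DMSO), washed, stained 30 min with 250 nM MitoTracker Green FM in HBSS at 37°C, fixed in 4% paraformaldehyde. Confocal imaging: red λex 488/λem 650 nm; green λex 488/λem 505–530 nm.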

The test system of another data set is Urinary bladder. The experiment in a line: Drug uptake in BALB/c mouse bladder implanted with mouse 4T1 cells assessed per gram of tissue at 0.18 mg/kg, ip after 6 hrs by HPLC-based fluorescence analysis. The settings on record: in vivo. Format: ADME, organism-based. Summed up:
as §2

Data set [14] concerns 4T1. The data set is described as follows: Antitumor activity against mouse 4T1 cells implanted in BALB/c mouse at 0.045 mg/kg, ip assessed as tumor growth inhibition administered for 48 hrs followed by irradiation at 40 mW/cm2 measured after 7 days. The class given is functional, organism-based. Summed up:
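Female BALB/c mice carried 4T1 thigh tumours (1 × 10^6 cells) of 50–60 mm3. They were dosed i.p. at 250–31.25 nmol·kg−1 in ethanol/PEG400/H2O (2/3/5) containing 0.1% DMSO and kept dark. At 48 h the tumour was irradiated with a 100-W halogen lamp at 40 mW·cm−2 for 20.1 min. Tumour size was measured daily by caliper as length × width²/2 and normalised to day 0.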

For data set [15], the system named is 4T1. The data set is described as follows: Drug uptake in mouse 4T1 cells implanted in BALB/c mouse assessed per gram of tissue at 0.18 mg/kg, ip after 6 hrs by HPLC-based fluorescence analysis. Format: ADME, organism-based. The settings on record: in vivo. An outline of the steps:
as §1

The test system of data set [16] is 4T1. The data set is described as follows: Drug uptake in mouse 4T1 cells implanted in BALB/c mouse assessed per gram of tissue at 0.18 mg/kg, ip after 24 hrs by HPLC-based fluorescence analysis. The note with it: in vivo. Format: ADME, organism-based. Summed up: as §1
A short description of data set [17]: Drug uptake in BALB/c mouse small intestine implanted with mouse 4T1 cells assessed per gram of tissue at 0.18 mg/kg, ip after 12 hrs by HPLC-based fluorescence analysis. Format: ADME, organism-based. The settings on record: in vivo. Summed up: as §1
The test system of data set [18] is Stomach. The experiment in a line: Drug uptake in BALB/c mouse stomach implanted with mouse 4T1 cells assessed per gram of tissue at 0.18 mg/kg, ip after 6 hrs by HPLC-based fluorescence analysis. Format: ADME, organism-based. The note with it: in vivo. An outline of the steps:
as §1

Turning to `CN1CC2C3=N/C(=C(/c4c(F)c(F)c(S[C@@H]5O[C@H](CO)[C@@H](O)[C@H](O)[C@H]5O)c(F)c4F)C4=N/C(=C(/c5c(F)c(F)c(F)c(F)c5F)c5ccc([nH]5)/C(c5c(F)c(F)c(S[C@@H]6O[C@H](CO)[C@@H](O)[C@H](O)[C@H]6O)c(F)c5F)=C5/C=CC(=N5)C3c3c(F)c(F)c(F)c(F)c3F)C=C4)C2C1` (stereo partly drawn), the Drug uptake was 9.5 ng/g in data set [1]; “Active” in the data set on HeLa; 7 ng with Stomach [2]; 7 ng/g in the data set on Lung [3]; 1.8 ng/g in the data set with 4T1 [5]; 60 ng in the data set on Liver [6]. The Drug uptake in the data set with Spleen amounted to 55 ng; in the data set on Liver [7], 9 ng; with Heart it was 6 ng/g; in data set [8], 41 ng; in data set [9] it was 9.8 ng/g; in [10] it was 17 ng/g. The Drug uptake in the data set on Lung [12] was 70 ng/g; in the data set on Kidney it was 25 ng; in data set [13] it was “Not Active”; in the data set on Urinary bladder it was 90 ng/g; in the data set with 4T1 [15], 5 ng; in the data set with 4T1 [16] it was 3 ng. Also, the values for the Drug uptake (in [17]; in the data set on Stomach [18]) were 80 ng and 48 ng/g, respectively. Also, the Ratio in data set [4] stood at 0.18. In addition, the concentration for a half-maximal effect (EC50) in the data set on 4T1 [11] was found to be 500 pM. For the same molecule, the outcome in the data set on 4T1 [14] was Active.

These data come from ChEMBL document CHEMBL3734686, “Synthesis, Photophysical Properties, and Biological Evaluation of trans-Bisthioglycosylated Tetrakis(fluorophenyl)chlorin for Photodynamic Therapy” (J Med Chem, 2015).
